Measured values of several laboratories.
Organism: Klebsiella pneumoniae
Effect on: microbial growth

Compound	method	strain	time	MIC
C[C@@H](O)[C@H]1C(=O)N2C(C(=O)O)=C(SCCN=CN)C[C@H]12	broth dilution	ATCC13883	–	4 µg/mL
Cc1nnc(SCC2=C(C(=O)O)N3C(=O)[C@@H](NC(=O)Cn4cnnn4)[C@H]3SC2)s1	broth dilution	ATCC43816	–	1 µg/mL
CCCCCCC#Cc1cncc(-c2nnc(SCc3ccc([N+](=O)[O-])cc3)n2CCCN)c1	broth dilution	DSM30104	–	> 64 µg/mL
CO[C@@]1(NC(=O)Cc2cccs2)C(=O)N2C(C(=O)O)=C(COC(N)=O)CS[C@@H]21	broth dilution	ATCC43816	–	1 µg/mL
[H]/N=C(\N/C(=N/[H])NCCCCCCNC(=N)NC(=N)Nc1ccc(Cl)cc1)Nc1ccc(Cl)cc1	–	ATCC4352	–	1 µM
CC[C@H]1OC(=O)[C@H](C)[C@@H](O[C@H]2C[C@@](C)(OC)[C@@H](O)[C@H](C)O2)[C@H](C)[C@@H](O[C@@H]2O[C@H](C)C[C@H](N(C)C)[C@H]2O)[C@](C)(O)C[C@@H](C)CN(C)[C@H](C)[C@@H](O)[C@]1(C)O	broth dilution	ATCC13883	–	1 µg/mL
CC[C@H]1OC(=O)[C@H](C)[C@@H](O[C@H]2C[C@@](C)(OC)[C@@H](O)[C@H](C)O2)[C@H](C)[C@@H](O[C@@H]2O[C@H](C)C[C@H](N(C)C)[C@H]2O)[C@](C)(O)C[C@@H](C)C(=O)[C@H](C)[C@@H](O)[C@]1(C)O	broth dilution	ATCC43816	–	32 µg/mL
O=C(O)c1cn(C2CC2)c2cc(N3CCNCC3)c(F)cc2c1=O	broth dilution	ATCC700603	–	> 512 µg/mL
CCN1CCN(C(=O)N[C@@H](C(=O)N[C@@H]2C(=O)N3[C@@H]2SC(C)(C)[C@@H]3C(=O)O)c2ccccc2)C(=O)C1=O	broth dilution	ATCC43816	–	4 µg/mL
CCCCCCC#Cc1cncc(-c2nnc(SCc3cc([N+](=O)[O-])cc([N+](=O)[O-])c3)n2CCCN)c1	broth dilution	DSM30104	–	> 64 µg/mL
CNC(C)C1CCC(N)C(OC2C(N)CC(N)C(OC3OCC(C)(O)C(NC)C3O)C2O)O1 (centres unmarked)	broth dilution	ATCC13883	–	2 µg/mL
CCCCCCC#Cc1cncc(-c2nnc(SCc3cc([N+](=O)[O-])cc([N+](=O)[O-])c3)n2C2CCNCC2)c1	broth dilution	DSM30104	–	> 64 µg/mL
CN(C)[C@@H]1C(O)=C(C(N)=O)C(=O)[C@@]2(O)C(O)=C3C(=O)c4c(O)cccc4[C@@](C)(O)[C@H]3C[C@@H]12	broth dilution	ATCC10031	12 h	0.13 µg/mL
C[C@@H](O)[C@H]1C(=O)N2C(C(=O)O)=C(S[C@@H]3CN[C@H](C(=O)N(C)C)C3)[C@H](C)[C@H]12	broth dilution	ATCC700603	–	2 µg/mL
